In PubChem BioAssay AID624102 (Broad Institute, 2012):
The source made the active and inactive calls.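 How the source made its calls: active means fitted curve reaches a 35% signal drop at a concentration no higher than twice the top valid dose, in duplicate at both wavelengths; inactive means the rest, including activity in the opposite direction.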

Test: P. aeruginosa growth delay under iron chelation, dose response, whole organism, absorbance 405 nm, EDDHA, dry powder, set 8 (AID 624102)
Procedure, shortened: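 Material – P. aeruginosa ATCC 15692 cells · Amount – final OD600 0.0000005 bacteria · Buffer or medium – succinate M9 medium, pH 7.0, with 2 µM EDDHA iron chelator · Incubation – 24-30 h exposure, 37 °C · Signal – absorbance at 405 nm reflecting pyoverdine production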

| Compound | outcome |
| --- | --- |
| N#CC(c1ccc(Cl)cc1)c1ccccn1 (centres undefined) | inactive |
| N#CC(c1ccc(C(F)(F)F)c(Cl)n1)c1ccccc1OC(F)(F)F (centres undefined) | inactive |
| COCCC(C#N)c1ccc(F)cc1 (centres undefined) | inactive |
| COCCOCCC(C#N)c1ccc(Cl)cc1 (centres undefined) | inactive |
| CCCCC(C#N)c1ccc(F)cc1 (centres undefined) | inactive |
| CCCCC(C#N)c1ccc(F)cn1 (centres undefined) | inactive |
| CCCCC(C#N)c1ccccn1 (centres undefined) | inactive |
| COCCNC(C#N)c1ccc(Cl)cc1 (centres undefined) | inactive |
| CN(C)CCCC(C#N)c1ccc(F)cc1 (centres undefined) | inactive |
| COCCOCCC(C#N)c1ccc(F)cc1 (centres undefined) | inactive |
| CCCCC(c1ccc(Cl)cc1)c1nn[nH]n1 (centres undefined) | inactive |
| CCCCC(C#N)c1ccc(Cl)cn1 (centres undefined) | inactive |
| N#CC1c2ccc(Cl)cc2CCc2cccnc21 (centres undefined) | inactive |
| Clc1ccc(C(c2cccc(Cl)n2)c2nn[nH]n2)cc1 (centres undefined) | inactive |
| N#CC(c1ccc(F)cc1)c1cccc(Cl)n1 (centres undefined) | inactive |
| N#CC(c1ccc(Cl)cc1)N1CCCC1 (centres undefined) | inactive |
| CCCCC(C#N)c1ccc(Cl)cc1 (centres undefined) | inactive |
| COCCC(C#N)c1ccc(Cl)cc1 (centres undefined) | inactive |
| N#Cc1cccc(C(C#N)c2ccc(F)cc2)n1 (centres undefined) | inactive |
